Compounds with a hit are over-represented: about 1.5% of the library has one in this group of screens.
S100A4 MyoIIA = inhibitors of S100A4-myosin IIA peptide binding, primary screen, biochemical, fluorescence polarization, TAMRA-MyoIIA peptide; inhibition, % at 10.7 µM; Protein S100-A4 (Homo sapiens), P26447; 360,000 compounds, 0.14% hits;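 active means mean inhibition of at least 70% across replicates, with every replicate also reaching that level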
Target sequence (P26447 whole entry, looked up): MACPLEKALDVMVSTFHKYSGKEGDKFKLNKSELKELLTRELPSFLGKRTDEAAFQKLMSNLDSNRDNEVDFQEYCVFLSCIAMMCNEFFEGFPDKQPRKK
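System – human S100A4 monomer protein, biochemical binding assay · Buffer or medium – Calcium-containing HEPES buffer, pH 7.2 · Timing – 5 min between mix addition and reading · Also added – TAMRA-labelled myosin IIA heavy-chain peptide probe, 5 nM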
PDI inh = inhibitors of human PDI, primary screen, biochemical, turbidity, single point, plate reader; Protein disulfide-isomerase (Homo sapiens), P07237; PDI insulin aggregation turbidity, A650, 90 min; inhibition, % at 10 µM; 350,000 compounds, 0.052% hits;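 active means mean inhibition across replicates of 30% or more, whatever share of single replicates reach that level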
INS-1E GSIS act = GLuc luminescence reporter in INS-1E cells, primary screen for activators of glucose-dependent secretion of insulin; INS-1E GLuc reporter insulin secretion, 2-3 h; activation, % at 16.6 µM; 370,000 compounds, 0.61% hits;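 active means lowest replicate activation of at least 40%, so every replicate reaches that level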
ERp5 block = inhibitors of ERp5-driven insulin aggregation, primary screen, biochemical, turbidity, absorbance 650 nm, single point; Protein disulfide-isomerase A6 (Homo sapiens), Q15084; 90 min; inhibition, % at 9.99 µM; 350,000 compounds, 0.05% hits; AID 651711, 2012;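 active means mean replicate inhibition above about 25%, with every replicate also reaching it, limit read from the data, passing the limit was not always enough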
SIRT5 inh = SIRT5 desuccinylase inhibitors, primary screen, biochemical, fluorescence imaging, single point, set 5; NAD-dependent protein deacylase sirtuin-5, mitochondrial (Homo sapiens), Q9NXA8; Purified SirT5, succinyl-peptide AMC, trypsin-coupled fluorescence; inhibition, % at 15 µM; 330,000 compounds, 1.1% hits; AID 652115, 2013; in the data active means inhibition above about 15%
Target sequence (Q9NXA8 whole entry, looked up): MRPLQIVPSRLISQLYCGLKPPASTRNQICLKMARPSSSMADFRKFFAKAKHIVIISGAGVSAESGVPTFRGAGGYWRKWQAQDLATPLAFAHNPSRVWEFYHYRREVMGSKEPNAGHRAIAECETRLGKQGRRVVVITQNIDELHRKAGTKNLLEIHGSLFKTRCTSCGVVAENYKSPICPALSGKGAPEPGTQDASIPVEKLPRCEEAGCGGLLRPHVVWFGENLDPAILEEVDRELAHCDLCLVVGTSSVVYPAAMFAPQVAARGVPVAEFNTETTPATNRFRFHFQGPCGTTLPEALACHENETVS
Of the large screens only hits and unclear results are named; the others gave an inactive call.

COCC(=O)N(C)C[C@@H]1Oc2cc(C#CCN(C)C)ccc2S(=O)(=O)N([C@H](C)CO)C[C@@H]1C	none (no result: PDI inh)
CC(=O)Nc1c(-c2ccccc2)nc2ccc(Cl)cn12	none (no result: INS-1E GSIS act)
O=C(Cn1cnc2c(OCc3ccccc3)ncnc21)NCc1ccccn1	INS-1E GSIS act 41
C[C@H]1CN([C@@H](C)CO)C(=O)c2cccc(NS(=O)(=O)c3cccs3)c2O[C@H]1CN(C)Cc1ccc(C(=O)O)cc1	none (no result: PDI inh)
O=C(O)c1cc(N2C(=O)C3CCCCC3C2=O)ccc1NCc1cccnc1 (stereo not drawn)	SIRT5 inh 21
C[C@H]1CCCCO[C@H](CN(C)C(=O)Nc2ccc(C(F)(F)F)cc2)[C@@H](C)CN([C@@H](C)CO)C(=O)c2cc(NS(=O)(=O)c3ccc(Cl)cc3)ccc2O1	none (no result: PDI inh)
C[C@H]1CN([C@@H](C)CO)C(=O)c2cc(NS(=O)(=O)c3ccccc3)ccc2O[C@H]1CN(C)S(C)(=O)=O	none (no result: PDI inh)
Cc1ccc(S(=O)(=O)N(C)C[C@H]2Oc3c(NC(=O)c4ccncc4)cccc3C(=O)N([C@H](C)CO)C[C@@H]2C)cc1	none (no result: PDI inh)
CCOC(=O)c1cn(-c2ccccc2)nc1-c1ccncc1	INS-1E GSIS act 40.2
COc1cc(/C=C/C(=O)O)ccc1O	none (no result: PDI inh, INS-1E GSIS act, SIRT5 inh)
CCOC(=O)N1CCN(C(=O)COc2ccccc2OC)CC1	INS-1E GSIS act 62 (no result: S100A4 MyoIIA, ERp5 block, SIRT5 inh)
CCOc1cccc(=O)c2c(C)n(-c3ccc(C(=O)O)cc3)c(C)c12	SIRT5 inh 29.0
C/C=C/c1ccc2c(c1)O[C@H](CN(C)CC1CCCC1)[C@@H](C)CN([C@H](C)CO)S2(=O)=O	SIRT5 inh 15 (no result: PDI inh)
Cc1ccc(S(=O)(=O)Nc2ccc3c(c2)C(=O)N([C@H](C)CO)C[C@@H](C)[C@@H](CN(C)Cc2ccc(C(F)(F)F)cc2)OCCCC[C@H](C)O3)cc1	SIRT5 inh 20 (no result: PDI inh)
CCn1c(CNC(=O)c2cccc(C)c2)nnc1SCC(=O)N1CCOCC1	INS-1E GSIS act 43.7
CCOc1ccc(S(=O)(=O)N2CCOCC2)cc1NC(=O)C1=COCCO1	INS-1E GSIS act 41
Cc1ccc(OCc2nc(-c3ccccn3)no2)cc1	SIRT5 inh 16
O=C(O)c1ccc(/C=N/n2c(C3CCCCC3)n[nH]c2=S)cc1	INS-1E GSIS act 63
COc1ccc(C(O)c2nccc3cc(OC)c(OC)cc23)cc1OC (stereo not drawn)	INS-1E GSIS act 83
CC(C)CC#Cc1ccc2c(c1)O[C@@H](CN(C)Cc1ccccc1F)[C@@H](C)CN([C@H](C)CO)S2(=O)=O	none (no result: PDI inh)
COCCNC(=O)[C@@]1(C)C=C[C@@H](Cc2ccccc2)N1C(=O)c1ccccc1	none
Cc1ccc(S(=O)(=O)N(C)C[C@@H]2OCCCC[C@H](C)Oc3ccc(NS(=O)(=O)c4ccc(F)cc4)cc3C(=O)N([C@H](C)CO)C[C@@H]2C)cc1	SIRT5 inh 26 (no result: PDI inh)
C/C=C/c1ccc([C@H]2[C@H](CO)N(C(=O)CC)[C@H]2CNC(=O)CC2CC2)cc1	none (no result: S100A4 MyoIIA, PDI inh, ERp5 block, SIRT5 inh)
CC(C)CC#Cc1ccc2c(c1)O[C@H](CN(C)C(=O)CC1CC1)[C@H](C)CN([C@@H](C)CO)S2(=O)=O	SIRT5 inh 18 (no result: PDI inh)
C[C@H]1CN([C@@H](C)CO)C(=O)c2cc(NC(=O)CCCCCC(=O)Nc3ccccc3N)ccc2O[C@H]1CN(C)Cc1ccc(-c2ccccc2)cc1	none (no result: S100A4 MyoIIA, PDI inh, ERp5 block, SIRT5 inh)
CCOc1ccc(Oc2ccc(S(=O)(=O)N3CCOCC3)cc2NC(=O)C2=COCCO2)cc1	none
Cc1ccc(C)c(OCC(=O)NCC(C)(C)N2CCOCC2)c1	none
C[C@@H]1CN([C@H](C)CO)C(=O)Cc2cc(NS(=O)(=O)c3cccs3)ccc2O[C@H]1CN(C)CC1CCCCC1	none (no result: PDI inh)
CN(C)c1ccc(/C=N/NC(=O)c2ccccc2Cl)cc1	INS-1E GSIS act 52.4
Cc1cc(C(=O)Nc2cccc3c2O[C@H](CN(C)Cc2ccc(-c4ccccc4)cc2)[C@@H](C)CN([C@@H](C)CO)C3=O)n(C)n1	none (no result: PDI inh)
CCCCCN(C(=O)CCC(=O)OCC(=O)c1ccc(CCC)cc1)c1c(N)n(CCCC)c(=O)[nH]c1=O	SIRT5 inh 30
COc1ccc(C(=O)NCC(=O)OCc2ccccc2F)cc1	SIRT5 inh 32
